Experimental data as given in ChEMBL document CHEMBL1158569, “Structure-activity relationships in a novel series of 7-substituted-aryl quinolines and 5-substituted-aryl benzothiazoles at the metabotropic glutamate receptor subtype 5” (Bioorg Med Chem, 2010).
The source made the active and inactive calls. The rule behind the calls is not given here.

Experiments:
[1] = target: Metabotropic glutamate receptor 6 (Homo sapiens) (UniProt O15303); experiment: Inhibition of mGluR6 expressed in CHO cells at 10 uM; format: cell-based
Chain of Metabotropic glutamate receptor 6 (Homo sapiens) (O15303 whole entry): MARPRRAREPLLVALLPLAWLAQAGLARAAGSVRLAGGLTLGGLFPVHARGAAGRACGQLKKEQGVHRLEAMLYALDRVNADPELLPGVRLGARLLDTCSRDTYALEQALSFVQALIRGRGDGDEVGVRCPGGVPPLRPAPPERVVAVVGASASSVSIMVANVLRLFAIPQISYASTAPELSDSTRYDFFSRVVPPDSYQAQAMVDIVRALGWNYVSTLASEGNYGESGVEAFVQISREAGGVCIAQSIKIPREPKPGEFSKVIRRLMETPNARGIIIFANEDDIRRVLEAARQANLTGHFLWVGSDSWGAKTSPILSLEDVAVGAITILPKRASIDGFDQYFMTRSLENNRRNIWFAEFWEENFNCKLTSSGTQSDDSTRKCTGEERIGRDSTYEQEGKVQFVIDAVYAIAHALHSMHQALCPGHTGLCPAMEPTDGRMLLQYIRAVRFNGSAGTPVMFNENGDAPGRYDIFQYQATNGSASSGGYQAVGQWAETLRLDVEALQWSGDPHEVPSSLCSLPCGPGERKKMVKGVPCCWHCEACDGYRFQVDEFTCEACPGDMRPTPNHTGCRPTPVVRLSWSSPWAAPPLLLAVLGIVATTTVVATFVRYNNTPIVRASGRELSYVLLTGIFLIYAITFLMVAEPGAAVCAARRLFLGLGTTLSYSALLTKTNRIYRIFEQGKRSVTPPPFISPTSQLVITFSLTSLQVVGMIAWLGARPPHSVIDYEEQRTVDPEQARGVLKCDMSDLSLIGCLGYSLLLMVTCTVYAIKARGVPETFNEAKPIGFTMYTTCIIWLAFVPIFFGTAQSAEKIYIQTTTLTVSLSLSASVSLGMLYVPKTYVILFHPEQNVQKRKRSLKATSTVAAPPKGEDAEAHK

[2] = target: Metabotropic glutamate receptor 1 (Homo sapiens) (UniProt Q13255); experiment: Inhibition of mGluR1 expressed in CHO cells at 10 uM; format: cell-based
Chain of Metabotropic glutamate receptor 1 (Homo sapiens) (Q13255 19-1194 limits assumed): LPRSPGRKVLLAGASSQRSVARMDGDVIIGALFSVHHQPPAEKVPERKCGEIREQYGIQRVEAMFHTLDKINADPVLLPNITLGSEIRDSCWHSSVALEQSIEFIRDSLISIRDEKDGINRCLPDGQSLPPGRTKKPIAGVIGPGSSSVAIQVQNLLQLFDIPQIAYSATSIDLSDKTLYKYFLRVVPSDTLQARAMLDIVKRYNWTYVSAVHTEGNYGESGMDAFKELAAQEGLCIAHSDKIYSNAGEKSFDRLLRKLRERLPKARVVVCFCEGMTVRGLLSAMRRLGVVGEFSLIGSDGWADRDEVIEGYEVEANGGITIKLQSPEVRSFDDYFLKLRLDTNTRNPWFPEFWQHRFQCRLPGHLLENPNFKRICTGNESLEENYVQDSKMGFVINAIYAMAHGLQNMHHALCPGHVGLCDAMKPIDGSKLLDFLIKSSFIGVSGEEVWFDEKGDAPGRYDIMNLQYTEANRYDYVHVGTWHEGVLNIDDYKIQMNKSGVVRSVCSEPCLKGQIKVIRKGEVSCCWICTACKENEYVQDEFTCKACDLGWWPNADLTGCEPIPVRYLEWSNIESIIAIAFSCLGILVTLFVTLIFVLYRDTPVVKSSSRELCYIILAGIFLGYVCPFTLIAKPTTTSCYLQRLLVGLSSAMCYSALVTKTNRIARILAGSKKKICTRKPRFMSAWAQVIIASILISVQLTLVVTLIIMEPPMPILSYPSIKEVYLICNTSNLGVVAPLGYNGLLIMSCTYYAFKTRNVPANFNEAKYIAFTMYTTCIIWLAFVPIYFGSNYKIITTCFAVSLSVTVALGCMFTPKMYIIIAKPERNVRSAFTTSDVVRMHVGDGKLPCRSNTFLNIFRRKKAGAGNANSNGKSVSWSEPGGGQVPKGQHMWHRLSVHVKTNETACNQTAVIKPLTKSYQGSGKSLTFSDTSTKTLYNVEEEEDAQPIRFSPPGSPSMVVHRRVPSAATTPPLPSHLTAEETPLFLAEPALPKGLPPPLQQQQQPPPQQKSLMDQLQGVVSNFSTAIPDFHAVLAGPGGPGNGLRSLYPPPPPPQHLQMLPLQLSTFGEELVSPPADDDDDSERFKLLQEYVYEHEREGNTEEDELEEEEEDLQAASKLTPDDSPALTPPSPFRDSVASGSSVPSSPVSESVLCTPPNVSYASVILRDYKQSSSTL

[3] = target: Glutamate NMDA receptor (Rattus norvegicus) (UniProt P35439+Q00959+Q00960+Q00961+Q62645+Q8VHN2+Q9R1M7); experiment: Displacement of [3H]MK801 from NMDA receptor in rat brain homogenate at 10 uM by scintillation counting; format: tissue-based
[4] = target: Metabotropic glutamate receptor 4 (Homo sapiens) (UniProt Q14833); experiment: Inhibition of mGluR4 expressed in CHO cells at 10 uM; format: cell-based
Chain of Metabotropic glutamate receptor 4 (Homo sapiens) (Q14833 whole entry): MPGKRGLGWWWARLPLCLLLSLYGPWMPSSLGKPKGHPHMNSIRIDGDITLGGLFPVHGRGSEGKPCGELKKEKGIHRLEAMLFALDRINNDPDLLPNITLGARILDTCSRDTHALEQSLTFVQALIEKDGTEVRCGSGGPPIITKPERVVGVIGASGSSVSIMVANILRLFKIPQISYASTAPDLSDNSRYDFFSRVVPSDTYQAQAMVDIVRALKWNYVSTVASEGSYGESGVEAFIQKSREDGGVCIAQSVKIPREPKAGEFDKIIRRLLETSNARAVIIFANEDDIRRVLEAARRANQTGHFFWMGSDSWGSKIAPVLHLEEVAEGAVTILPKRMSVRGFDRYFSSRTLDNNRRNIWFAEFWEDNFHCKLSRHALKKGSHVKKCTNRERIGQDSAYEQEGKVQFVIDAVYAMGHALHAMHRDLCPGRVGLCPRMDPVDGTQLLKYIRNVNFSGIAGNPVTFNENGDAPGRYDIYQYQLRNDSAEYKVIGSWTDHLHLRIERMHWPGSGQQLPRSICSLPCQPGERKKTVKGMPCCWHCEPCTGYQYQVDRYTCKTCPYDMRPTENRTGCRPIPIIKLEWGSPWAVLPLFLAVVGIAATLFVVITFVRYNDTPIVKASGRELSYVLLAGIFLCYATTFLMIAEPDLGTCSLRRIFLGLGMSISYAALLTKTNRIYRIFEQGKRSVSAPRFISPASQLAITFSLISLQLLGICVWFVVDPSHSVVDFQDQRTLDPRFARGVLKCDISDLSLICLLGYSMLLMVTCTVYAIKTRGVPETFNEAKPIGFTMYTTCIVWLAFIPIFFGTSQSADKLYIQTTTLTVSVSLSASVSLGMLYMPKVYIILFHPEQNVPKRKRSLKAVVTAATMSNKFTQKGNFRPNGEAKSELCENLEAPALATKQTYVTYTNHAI

[5] = target: Metabotropic glutamate receptor 8 (Homo sapiens) (UniProt O00222); experiment: Inhibition of mGluR8 expressed in CHO cells at 10 uM; format: cell-based
[6] = target: Metabotropic glutamate receptor 2 (Homo sapiens) (UniProt Q14416); experiment: Inhibition of mGluR2 expressed in CHO cells at 10 uM; format: cell-based
Chain of Metabotropic glutamate receptor 2 (Homo sapiens) (Q14416 19-872 limits assumed): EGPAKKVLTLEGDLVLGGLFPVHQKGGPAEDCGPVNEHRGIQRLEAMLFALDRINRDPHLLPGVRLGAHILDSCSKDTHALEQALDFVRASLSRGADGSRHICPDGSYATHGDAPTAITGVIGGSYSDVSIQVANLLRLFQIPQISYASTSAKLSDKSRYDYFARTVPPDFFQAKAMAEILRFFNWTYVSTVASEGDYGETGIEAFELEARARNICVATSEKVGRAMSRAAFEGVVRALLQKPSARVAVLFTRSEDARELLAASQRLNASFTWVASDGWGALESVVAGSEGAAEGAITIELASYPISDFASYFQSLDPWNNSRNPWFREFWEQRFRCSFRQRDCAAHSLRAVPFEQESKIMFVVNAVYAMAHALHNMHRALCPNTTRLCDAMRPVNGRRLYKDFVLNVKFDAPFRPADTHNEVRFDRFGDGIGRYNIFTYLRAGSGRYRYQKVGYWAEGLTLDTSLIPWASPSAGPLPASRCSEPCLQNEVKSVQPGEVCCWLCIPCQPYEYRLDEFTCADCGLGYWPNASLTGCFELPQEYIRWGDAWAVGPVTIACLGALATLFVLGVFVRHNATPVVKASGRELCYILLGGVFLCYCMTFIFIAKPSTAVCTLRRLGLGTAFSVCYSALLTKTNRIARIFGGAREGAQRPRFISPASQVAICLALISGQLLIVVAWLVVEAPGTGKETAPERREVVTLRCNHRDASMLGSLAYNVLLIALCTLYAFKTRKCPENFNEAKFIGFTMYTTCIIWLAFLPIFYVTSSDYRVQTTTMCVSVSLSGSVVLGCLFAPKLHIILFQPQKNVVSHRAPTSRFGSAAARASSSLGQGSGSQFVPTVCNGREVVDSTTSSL

[7] = target: T1, Metabotropic glutamate receptor 5 (Rattus norvegicus, UniProt P31424); experiment: Antagonist activity at rat mGluR5 expressed in HEK293A cells assessed as inhibition of glutamate-induced calcium flux preincubated for 140 secs before glutamate challenge by calcium fluorescence assay; format: functional, cell-based, HEK293-A
T1 sequence (P31424 whole entry): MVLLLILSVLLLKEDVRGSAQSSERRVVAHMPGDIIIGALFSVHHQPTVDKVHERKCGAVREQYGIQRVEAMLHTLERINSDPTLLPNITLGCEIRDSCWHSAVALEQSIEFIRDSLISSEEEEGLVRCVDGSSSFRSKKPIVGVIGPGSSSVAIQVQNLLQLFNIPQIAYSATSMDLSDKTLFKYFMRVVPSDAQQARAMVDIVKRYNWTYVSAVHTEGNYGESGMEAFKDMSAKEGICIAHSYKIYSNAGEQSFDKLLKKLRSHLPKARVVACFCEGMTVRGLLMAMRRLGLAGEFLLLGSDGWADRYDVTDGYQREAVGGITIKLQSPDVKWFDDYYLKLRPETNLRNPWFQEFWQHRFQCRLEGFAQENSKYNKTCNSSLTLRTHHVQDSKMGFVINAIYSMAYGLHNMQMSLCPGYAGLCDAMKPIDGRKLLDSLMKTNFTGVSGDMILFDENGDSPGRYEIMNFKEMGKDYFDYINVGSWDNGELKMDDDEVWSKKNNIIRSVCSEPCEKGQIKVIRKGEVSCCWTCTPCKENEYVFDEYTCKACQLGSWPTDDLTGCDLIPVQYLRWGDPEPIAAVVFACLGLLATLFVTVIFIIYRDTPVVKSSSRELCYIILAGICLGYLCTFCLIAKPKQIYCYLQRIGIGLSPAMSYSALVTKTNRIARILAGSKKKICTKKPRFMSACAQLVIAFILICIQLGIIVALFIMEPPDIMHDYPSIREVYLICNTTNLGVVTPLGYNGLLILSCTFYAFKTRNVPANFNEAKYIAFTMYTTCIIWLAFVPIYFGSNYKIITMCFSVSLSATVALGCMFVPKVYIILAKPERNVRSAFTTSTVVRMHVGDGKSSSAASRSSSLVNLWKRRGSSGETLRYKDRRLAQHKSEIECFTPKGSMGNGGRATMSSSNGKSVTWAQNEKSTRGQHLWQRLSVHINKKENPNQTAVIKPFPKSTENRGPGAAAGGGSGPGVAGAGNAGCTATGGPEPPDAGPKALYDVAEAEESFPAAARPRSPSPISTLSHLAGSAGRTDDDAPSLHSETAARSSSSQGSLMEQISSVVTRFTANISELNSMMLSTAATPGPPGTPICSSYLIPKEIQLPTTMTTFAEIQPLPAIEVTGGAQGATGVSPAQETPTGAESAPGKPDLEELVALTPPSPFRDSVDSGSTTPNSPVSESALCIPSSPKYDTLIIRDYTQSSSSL
How it was run: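 Functional read-out was receptor-induced intracellular calcium release, detected by calcium fluorescence. A kinetic imaging plate reader recorded calcium levels simultaneously in every well of 384-well plates. IC50 reported as ±SEM.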

[8] = target: T1, Metabotropic glutamate receptor 5; experiment: Displacement of [3HMPEP from rat cloned mGluR5 expressed in HEK293T cells by scintillation counting; format: cell-based, HEK-293T
How it was run: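 Radioligand displacement with [3H]MPEP, run through the NIMH Psychoactive Drug Screening Program. Receptor source was rat brain membranes or HEK293-T cells transfected with cloned rat mGluR5 cDNA. Ki reported as ±SEM.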

[9] = target: Metabotropic glutamate receptor 5 (Rattus norvegicus) (UniProt P31424); details: HEK293-A, 0.0001 to 100 uM

| inhibition [1] | inhibition [2] | Activity [3] | inhibition [4] | inhibition [5] | inhibition [6] | IC50 [7] | Ki [8] | inhibition [9] | SMILES |
| --- | --- | --- | --- | --- | --- | --- | --- | --- | --- |
| < 50% | < 50% | inactive | < 50% | < 50% | < 50% | > 10000 nM | 1040 nM | – | Cc1ccc2ccc(-c3ccc(OCc4ccccc4)c(C#N)c3)cc2n1 |
| < 50% | < 50% | inactive | < 50% | < 50% | < 50% | > 10000 nM | 4680 nM | – | Cc1nc2cc(-c3ccc(-c4ccc(F)cc4)c(C#N)c3)ccc2s1 |
| < 50% | < 50% | inactive | < 50% | < 50% | < 50% | > 10000 nM | > 10000 nM | – | Cc1ccc2ccc(-c3ccc(O)c(C#N)c3)cc2n1 |
| < 50% | < 50% | inactive | < 50% | < 50% | < 50% | 294 nM | 596 nM | – | COCOc1ccc(-c2ccc3ccc(C)nc3c2)cc1C#N |
| < 50% | < 50% | inactive | < 50% | < 50% | < 50% | – | – | – | Cc1nc2cc(-c3cccc(C#N)c3)ccc2s1 |
| < 50% | < 50% | inactive | < 50% | < 50% | < 50% | 1340 nM | 730 nM | – | Cc1ccc2ccc(-c3ccc(-c4cccnc4)c(C#N)c3)cc2n1 |
| < 50% | < 50% | inactive | < 50% | < 50% | < 50% | 13 nM | 1.5 nM | – | Cc1cccc(C#Cc2cncc(C#N)c2)n1 |
| < 50% | < 50% | inactive | < 50% | < 50% | < 50% | 1250 nM | 97 nM | – | Cc1ccc2ccc(-c3ccc(-c4ccccc4)c(C#N)c3)cc2n1 |
| < 50% | < 50% | inactive | < 50% | < 50% | < 50% | 692 nM | 64 nM | – | Cc1ccc2ccc(-c3ccc(-c4ccc(F)cc4)c(C#N)c3)cc2n1 |
| < 50% | < 50% | inactive | < 50% | < 50% | < 50% | 3310 nM | > 10000 nM | 50% | Cc1ccc2ccc(-c3cnc(Cl)c(C#N)c3)cc2n1 |
| < 50% | < 50% | inactive | < 50% | < 50% | < 50% | – | – | – | Cc1nc(C#Cc2cccnc2)cs1 |
| < 50% | < 50% | inactive | < 50% | < 50% | < 50% | > 10000 nM | 7130 nM | – | Cc1nc2cc(-c3ccc(OCc4ccccc4)c(C#N)c3)ccc2s1 |
| < 50% | < 50% | inactive | < 50% | < 50% | < 50% | 9150 nM | 4720 nM | – | Cc1ccc2ccc(-c3ccc(Cl)cc3C#N)cc2n1 |
| < 50% | < 50% | inactive | < 50% | < 50% | < 50% | 81 nM | 97 nM | – | Cc1ccc2ccc(-c3cnc(-c4ccccc4)c(C#N)c3)cc2n1 |
| < 50% | < 50% | inactive | < 50% | < 50% | < 50% | 7840 nM | 862 nM | – | Cc1nc2cc(-c3ccc(OS(=O)(=O)C(F)(F)F)c(C#N)c3)ccc2s1 |
